Among the data in the RNAGym collection of RNA variant scans (doi:10.1038/nmeth.2970) are Kd values, retold here.

The chains are these.
B1: GFP aptamer (parent)
chain: GCUUCUGGACUGCGAUGGGAGCACGAAACGUCGUGGCGCAAUUGGGUGGGGAAAGUCCUUAAAAGAGGGCCACCACAGAAGC

The data set covers variants of B1. In words: HiTS-RAP. The conditions noted are these: with EGFP. Summed up:
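Aptamer DNA templates carrying a T7 promoter and ter site were sequenced on an Illumina GAIIx flowcell, then transcribed in situ by T7 RNA polymerase and halted by GST-Tus (30 minutes, 37°C). Clusters were imaged after 30-minute room-temperature equilibration with EGFP-mOrange at 0.04 nM to 625 nM in fivefold steps. Intensities were decay-corrected, normalised to sequencing intensity and averaged per sequence. Kd came from weighted Hill fits per lane, geometrically averaged over three lanes, with non-rising sequences set to 125 nM.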
On to GCUUCUGGACUGCGAUGGGAGCACGAAACGUCGUGGCGCAAUCGGGUGGGGAAAGUCCUUAAAAGAGGGCCACCACGGAAGC [U43C A77G], for which the Kd (usually the equilibrium constant for the complex coming apart) was determined as 5.23 nM.

Turning to GCUUCUGGACUGCGAUGGGAGCACGAAACGUCGUGGCGCAGUUGGGCGGGGAAAGUCCUUAAAAGAGGGCCACCACAGAAGC [A41G U47C], the dissociation constant (Kd) turned out to be 2.42 nM.

As for GCUUCUGGACUGCGAUGGGAGCACGAAACGUCGUGGCGCAAUUGAGUGGGGAAAGUCCUUAAAAGAGGGCCACCACAGAAGC [G45A], the Kd came out at 28.2 nM.

As for GCUUCUGGACUGCGAUGGGAGCACGAAACGUCGUGGCGCAAUUGUGUGGGGAAAGUCCUUAAAAGAGGGCCACCACAGAAGC [G45U], the Kd was found to be 22.7 nM. As to GCUUCUGGACUGCGAUGGGAGCACGAAACGUCGUGGCGCAAUUGCGUGGGGAAAGUCCUUAAAAGAGGGCCACCACAGAAGC [G45C], the Kd was 178 nM. In the case of GCUUCUGGACUGCGAUGGGAGCACGAAACGUCGUGGCGCAACUGGGUGGGGAAAGUCCUUAAAAGAGGGCCACUACAGAAGC [U42C C74U] it was 1.05 nM; in that of GCUUCUGGACUGCGAUGGGAGCACGAAACGUCGUGGCGCAAUUGGGUGGGGAUAGUCCUUAAAAGAGGGCCACCACAGAAGC [A53U], 118 nM.

On to GCUUCUGGACUGCGAUGGGAGCACGAAACGUCGUGGCGCAAUUGGGUGGGGAGAGUCCUUAAAAGAGGGCCACCACAGAAGC [A53G], for which the Kd came out at 33.3 nM. In the case of GCUUCUGGACUGCGAUGGGAGCACGAAACGUCGUGGCGCAGUUGGGUGGGGAAAGUCCUUAAAAGAGGGCCACCACAGAAGC [A41G], the Kd is 5.96 nM. In the case of GCUUCUGGACUGCGAUGGGAGCACGAAACGUCGUGGCGCAUUUGGGUGGGGAAAGUCCUUAAAAGAGGGCCACCACAGAAGC [A41U] it was 4.87 nM; in that of GCUUCUGGACUGCGAUGGGAGCACGAAACGUCGUGGCGCACUUGGGUGGGGAAAGUCCUUAAAAGAGGGCCACCACAGAAGC [A41C], 10.1 nM. In the case of GCUUCUGGACUGCGAUGGGAGCACGAAACGUCGUGGCGCAAUUGGUUGGGGAAAGUCCUUAAAAGAGGGCCACCACAGAAGC [G46U] it was 29.2 nM; in that of GCUUCUGGACUGCGAUGGGAGCACGAAACGUCGUGGCGCAAUUGGCUGGGGAAAGUCCUUAAAAGAGGGCCACCACAGAAGC [G46C], 58.8 nM. In the case of GCUUCUGGACUGCGAUGGGAGCACGAAACGUCGUGGCGCAAUUGGAUGGGGAAAGUCCUUAAAAGAGGGCCACCACAGAAGC [G46A] it was 18.7 nM; in that of GCUUCUGGACUGCGAUGGGAGCACGAAACGUCGUGGCGCAAUUGGGUCGGGAAAGUCCUUAAAAGAGGGCCACCACAGAAGC [G48C], at least 125 nM. Take GCUUCUGGACUGCGAUGGGAGCACGAAACGUCGUGGCGCAAUUGGGUAGGGAAAGUCCUUAAAAGAGGGCCACCACAGAAGC [G48A]: the Kd was at least 125 nM. As for GCUUCUGGACUGCGAUGGGAGCACGAAACGUCGUGGCGCAAUUGGGUUGGGAAAGUCCUUAAAAGAGGGCCACCACAGAAGC [G48U], the figure is 21.3 nM. In the case of GCUUCUGGACUGCGAUGGGAGCACGAAACGUCGUGGCGCAGUCGGGUGGGGAAAGUCCUUAAAAGAGGGCCACCACAGAAGC [A41G U43C], the Kd worked out at 12.7 nM.

In the case of GCUUCUGGACUGCGAUGGGAGCACGAAACGUCGUGGCGCAAUUGGGUGGGGAAAGUCGUUAAAAGAGGGCCACCACAGAAGC [C58G], the dissociation constant Kd was determined as 29.1 nM. GCUUCUGGACUGCGAUGGGAGCACGAAACGUCGUGGCGCAAUUGGGUGAGGAAAGUCCUUAAAAGAGGGCCACCACAGAAGC [G49A]: the dissociation constant (Kd) amounted to 21.5 nM. In the case of GCUUCUGGACUGCGAUGGGAGCACGAAACGUCGUGGCGCAAUUGGGUGCGGAAAGUCCUUAAAAGAGGGCCACCACAGAAGC [G49C] it was 57.7 nM; in that of GCUUCUGGACUGCGAUGGGAGCACGAAACGUCGUGGCGCAAUUGGGUGUGGAAAGUCCUUAAAAGAGGGCCACCACAGAAGC [G49U], 11.1 nM. With GCUUCUGGACUGCGAUGGGAGCACGAAACGUCGUGGCGCAAUUGGGCGGGGAAAGUCCUUAAAAGAGGGCCACCACAGGAGC [U47C A79G], the equilibrium dissociation constant (Kd) was determined as 62.1 nM. Consider GCUUCUGGACUGCGAUGGGAGCACGAAACGUCGUGGCGCAACUGGGUGGGGAAAGUCCUUAAAAGAGGGCCACCACAGAAGC [U42C], for which the Kd came to 6.72 nM. As for GCUUCUGGACUGCGAUGGGAGCACGAAACGUCGUGGCGCAAAUGGGUGGGGAAAGUCCUUAAAAGAGGGCCACCACAGAAGC [U42A], the figure is 31.8 nM. As to GCUUCUGGACUGCGAUGGGAGCACGAAACGUCGUGGCGCAAGUGGGUGGGGAAAGUCCUUAAAAGAGGGCCACCACAGAAGC [U42G], the Kd is 7.09 nM. For GCUUCUGGACUGCGAUGGGAGCACGAAACGUCGUGGCGCAACUGGGCGGGGAAAGUCCUUAAAAGAGGGCCACCACAGAAGC [U42C U47C], the dissociation constant Kd was determined as 19.6 nM. As for GCUUCUGGACUGCGAUGGGAGCACGAAACGUCGUGGCGCGAUUGGGUGGGGAAAGUCCUUAAAAGAGGGCCACCACGGAAGC [A40G A77G], the figure is 4.67 nM. On to GCUUCUGGACUGCGAUGGGAGCACGAAACGUCGUGGCGCAAUUCGGUGGGGAAAGUCCUUAAAAGAGGGCCACCACAGAAGC [G44C], for which the Kd came to 34.8 nM. Take GCUUCUGGACUGCGAUGGGAGCACGAAACGUCGUGGCGCAAUUUGGUGGGGAAAGUCCUUAAAAGAGGGCCACCACAGAAGC [G44U]: the Kd was 93.2 nM. Take GCUUCUGGACUGCGAUGGGAGCACGAAACGUCGUGGCGCAAUUAGGUGGGGAAAGUCCUUAAAAGAGGGCCACCACAGAAGC [G44A]: the Kd stood at 5.26 nM.

With GCUUCUGGACUGCGAUGGGAGCACGAAACGUCGUGGCGCAACUGGGUGGGGAAAGUCCUUAAAAGAGGGCCACCACGGAAGC [U42C A77G], the Kd was determined as 13.7 nM. On to GCUUCUGGACUGCGAUGGGAGCACGAAACGUCGUGGCGCUAUUGGGUGGGGAAAGUCCUUAAAAGAGGGCCACCACAGAAGC [A40U], for which the equilibrium dissociation constant (Kd) came to 21.7 nM.
